Data reported in ChEMBL document CHEMBL1158372, “Design, synthesis, and biological evaluation of novel triazole derivatives as inhibitors of cytochrome P450 14alpha-demethylase” (2009).
Converted amounts (≈) assume the structure as drawn.

Tests used:
Type in all cases: functional
Candida albicans = experiment: Antifungal activity against Candida albicans ATCC 76615 after 24 hrs by micro-broth dilution method; details: ATCC 76615, 24 h
Summary of the method: (§1)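 NCCLS (M27-A2) broth microdilution in 96-well format. Compounds in DMSO, serially diluted in growth medium, inoculated, incubated at 35 °C, and read at 24 h (C. albicans ATCC76615) or 72 h (Cry. neoformans ATCC32609). MIC80 is the first well with about 80% less growth than the drug-free well. Three independent runs per agent; the mean of replicates is reported.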

Cryptococcus neoformans = experiment: Antifungal activity against Cryptococcus neoformans ATCC 32609 after 72 hrs by micro-broth dilution method; details: ATCC 32609, 72 h; summary of the method: as §1
Candida parapsilosis = experiment: Antifungal activity against Candida parapsilosis by micro-broth dilution method; details: Lodderomyces parapsilosis
Summary of the method: (§2)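 Broth microdilution in 96-well plates following the NCCLS method. DMSO solutions of test agents were serially diluted in growth medium, inoculated, and incubated at 35 °C. MIC80 is the first well showing roughly 80% growth reduction versus the drug-free control. C. albicans ATCC76615 and Cry. neoformans ATCC32609 served as quality-control strains. Each test was done three times; the mean of replicates is reported.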

Candida tropicalis = experiment: Antifungal activity against Candida tropicalis by micro-broth dilution method; summary of the method: as §2
Trichophyton rubrum = experiment: Antifungal activity against Trichophyton rubrum by micro-broth dilution method; summary of the method: as §2
Pichia kudriavzevii = experiment: Antifungal activity against Candida krusei by micro-broth dilution method; summary of the method: as §2
Nannizzia gypsea = experiment: Antifungal activity against Microsporum gypseum by micro-broth dilution method; summary of the method: as §2
Aspergillus fumigatus = experiment: Antifungal activity against Aspergillus fumigatus by micro-broth dilution method; summary of the method: as §2

SMILES	MIC80 (Candida albicans) [µg/mL]	MIC80 (Cryptococcus neoformans) [µg/mL]	MIC80 (Candida parapsilosis) [µg/mL]	MIC80 (Candida tropicalis) [µg/mL]	MIC80 (Trichophyton rubrum) [µg/mL]	MIC80 (Pichia kudriavzevii) [µg/mL]	MIC80 (Nannizzia gypsea) [µg/mL]	MIC80 (Aspergillus fumigatus) [µg/mL]
C=CCN(Cc1ccc(Br)cc1)CC(O)(Cn1cncn1)c1ccc(F)cc1F (centres undefined)	0.0625 (≈ 0.135 µM)	0.25 (≈ 0.54 µM)	0.25 (≈ 0.54 µM)	0.25 (≈ 0.54 µM)	0.25 (≈ 0.54 µM)	0.0625 (≈ 0.135 µM)	0.0625 (≈ 0.135 µM)	4 (≈ 8.63 µM)
C=CCN(Cc1ccc(C(=O)Oc2cccc([N+](=O)[O-])c2)cc1)CC(O)(Cn1cncn1)c1ccc(F)cc1F (centres undefined)	0.25 (≈ 0.455 µM)	1 (≈ 1.82 µM)	0.25 (≈ 0.455 µM)	0.0625 (≈ 0.114 µM)	4 (≈ 7.28 µM)	4 (≈ 7.28 µM)	1 (≈ 1.82 µM)	> 64
C=CCN(Cc1ccc(C(=O)Oc2ccc(C(=O)OCCC)cc2)cc1)CC(O)(Cn1cncn1)c1ccc(F)cc1F (centres undefined)	1 (≈ 1.69 µM)	4 (≈ 6.77 µM)	0.25 (≈ 0.423 µM)	0.25 (≈ 0.423 µM)	1 (≈ 1.69 µM)	4 (≈ 6.77 µM)	1 (≈ 1.69 µM)	> 64
C=CCN(Cc1ccc(C(=O)OCCCCC)cc1)CC(O)(Cn1cncn1)c1ccc(F)cc1F (centres undefined)	1 (≈ 2.01 µM)	1 (≈ 2.01 µM)	1 (≈ 2.01 µM)	1 (≈ 2.01 µM)	0.25 (≈ 0.501 µM)	1 (≈ 2.01 µM)	1 (≈ 2.01 µM)	> 64
C=CCN(Cc1ccccc1)CC(O)(Cn1cncn1)c1ccc(F)cc1F (centres undefined)	0.0039 (≈ 0.0101 µM)	0.0625 (≈ 0.163 µM)	0.0625 (≈ 0.163 µM)	0.0625 (≈ 0.163 µM)	0.25 (≈ 0.65 µM)	0.0625 (≈ 0.163 µM)	0.0039 (≈ 0.0101 µM)	> 64
C=CCN(Cc1cccc(Cl)c1)CC(O)(Cn1cncn1)c1ccc(F)cc1F (centres undefined)	0.0156 (≈ 0.0372 µM)	0.25 (≈ 0.597 µM)	0.25 (≈ 0.597 µM)	0.0625 (≈ 0.149 µM)	1 (≈ 2.39 µM)	0.0625 (≈ 0.149 µM)	0.0625 (≈ 0.149 µM)	> 64
C=CCN(Cc1ccccc1Cl)CC(O)(Cn1cncn1)c1ccc(F)cc1F (centres undefined)	0.0156 (≈ 0.0372 µM)	0.25 (≈ 0.597 µM)	0.0625 (≈ 0.149 µM)	0.25 (≈ 0.597 µM)	1 (≈ 2.39 µM)	0.0625 (≈ 0.149 µM)	0.0625 (≈ 0.149 µM)	> 64
C=CCN(Cc1ccc(F)cc1)CC(O)(Cn1cncn1)c1ccc(F)cc1F (centres undefined)	0.0156 (≈ 0.0388 µM)	0.0625 (≈ 0.155 µM)	0.0625 (≈ 0.155 µM)	0.0625 (≈ 0.155 µM)	1 (≈ 2.48 µM)	0.0625 (≈ 0.155 µM)	0.0156 (≈ 0.0388 µM)	> 64
